Data taken from publication PMC10825487 (Heliyon, 2024).

Target: DENV2 NS2B-NS3 protease (Dengue virus type 2, UniProt P29990)
Assay: DENV2 NS2B-NS3 protease inhibition assay
Type: biochemical
Conditions: for fold decrease of inhibitory activity: based on IC50, compared to 3e; for IC50: IC50 (Table 3), in vitro inhibition of DENV2 NS2B-NS3 protease, two decimals
Method in brief: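 Recombinant DENV-2 NS2B-NS3 protease (pQE-30, E. coli XL1-Blue MRF', IPTG-induced, Ni-NTA-purified) at 3.5 µM in 200 mM Tris-HCl pH 8.5. Preincubated with test compound (700 µM screen; 5.5–700.0 µM for IC50) for 10 min at 37 °C. Then 150 µM Boc-Gly-Arg-Arg-MCA added, 1 h at 37 °C. AMC read at ex 365/em 410 nm. % inhibition relative to enzyme+substrate control, buffer blank subtracted. n = 3; IC50 by nonlinear regression.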

Sequence of DENV2 NS2B-NS3 protease (P29990 1346-1475): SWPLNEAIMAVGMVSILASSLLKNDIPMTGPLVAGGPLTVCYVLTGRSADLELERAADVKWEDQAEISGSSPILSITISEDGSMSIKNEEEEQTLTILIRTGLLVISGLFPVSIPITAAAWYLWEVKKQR
Sequence of DENV2 NS2B-NS3 protease (P29990 1476-1653): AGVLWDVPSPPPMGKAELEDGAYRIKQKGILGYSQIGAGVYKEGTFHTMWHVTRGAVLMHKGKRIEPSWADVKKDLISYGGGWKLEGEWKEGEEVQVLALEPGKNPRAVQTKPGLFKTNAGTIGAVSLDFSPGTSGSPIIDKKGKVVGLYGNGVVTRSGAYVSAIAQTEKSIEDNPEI

Compound | inhibition at 700 µM | fold decrease of inhibitory activity | IC50 | fold decrease of inhibition (based on IC50, compared to 3k)
COc1ccc(-c2nc3cc4nc5ccccc5nc4cc3[nH]2)cc1[N+](=O)[O-] [Compound 3a, 2-(4-methoxy-3-nitrophenyl)-1H-imidazo [4,5-b]phenazine] | 83.5 ± 1.96% | 1 fold | – | –
Oc1ccccc1-c1nc2cc3nc4ccccc4nc3cc2[nH]1 [Compound 3b, 2-(2-hydroxyphenyl)-1H-imidazo [4,5-b]phenazine] | 46.6 ± 1.68% | – | – | –
COc1ccc(-c2nc3cc4nc5ccccc5nc4cc3[nH]2)cc1OC [Compound 3c, 2-(3,4-dimethoxyphenyl)-1H-imidazo [4,5-b]phenazine] | 55.31 ± 0.39% | – | – | –
COc1cc([N+](=O)[O-])ccc1-c1nc2cc3nc4ccccc4nc3cc2[nH]1 [Compound 3d, 2-(2-methoxy-4-nitrophenyl)-1H-imidazo [4,5-b]phenazine] | 83.9 ± 1.67% | 1.4 fold | – | –
O=[N+]([O-])c1ccc(-c2nc3cc4nc5ccccc5nc4cc3[nH]2)cc1O [Compound 3e, 2-(3-hydroxy-4-nitrophenyl)-1H-imidazo [4,5-b]phenazine] | 95.5 ± 1.75% | – | 54.8 µM | –
Oc1c(Br)cccc1-c1nc2cc3nc4ccccc4nc3cc2[nH]1 [Compound 3f, 2-(3-bromo-2-hydroxyphenyl)-1H-imidazo [4,5-b]phenazine] | 70.8 ± 1.46% | – | – | –
COc1cc(-c2nc3cc4nc5ccccc5nc4cc3[nH]2)cc(OC)c1OC [Compound 3g, 2-(3,4,5-trimethoxyphenyl)-1H-imidazo [4,5-b]phenazine] | 53.3 ± 2.76% | – | – | –
Oc1ccc(-c2nc3cc4nc5ccccc5nc4cc3[nH]2)c(O)c1 [Compound 3h, 2-(2,4-dihydroxyphenyl)-1H-imidazo [4,5-b]phenazine] | 84.7 ± 1.26% | – | – | –
CC(C)c1ccc(-c2nc3cc4nc5ccccc5nc4cc3[nH]2)cc1 [Compound 3i, 2-(4-isopropylphenyl)-1H-imidazo [4,5-b]phenazine] | 75.68 ± 0.26% | – | – | –
Oc1ccc(-c2nc3cc4nc5ccccc5nc4cc3[nH]2)cc1 [Compound 3j, 2-(4-hydroxyphenyl)-1H-imidazo [4,5-b]phenazine] | 60.3 ± 2.27% | 3 fold | – | –
FC(F)(F)Oc1ccc(-c2nc3cc4nc5ccccc5nc4cc3[nH]2)cc1 [Compound 3k, 2-(4-(trifluoromethoxy)phenyl)-1H-imidazo [4,5-b]phenazine] | 63.3 ± 2.8% | – | 71.9 µM | –
Fc1ccccc1-c1nc2cc3nc4ccccc4nc3cc2[nH]1 [Compound 3l, 2-(2-fluorophenyl)-1H-imidazo [4,5-b]phenazine] | 78.23 ± 0.03% | – | – | –
Fc1ccc(-c2nc3cc4nc5ccccc5nc4cc3[nH]2)cc1 [Compound 3m, 2-(4-fluorophenyl)-1H-imidazo [4,5-b]phenazine] | 84.8 ± 0.89% | – | – | 2.2 fold
O=c1c(O)c(-c2ccc(O)c(O)c2)oc2cc(O)cc(O)c12 [Quercetin, reference compound] | 90.27 ± 0.49% | – | 105 µM | –
